In ChEMBL document CHEMBL1817613, “Antitumor actinopyranones produced by Streptomyces albus POR-04-15-053 isolated from a marine sediment” (J Nat Prod, 2011):
Counter-ions that a name gives are not always drawn. Active and inactive are the calls of the source. The rule behind the calls is not given here.

Tests used:
MDA-MB-231 = test: Antitumor activity against human MDA-MB-231 cells after 72 hrs by SRB assay; type: functional; settings: MDA-MB-231, 72 h
Summary of the method: (§1)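 Cells kept in RPMI with 10% fetal calf serum, 2 mM L-glutamine, penicillin/streptomycin, 37 °C, 5% CO2. Triplicate cultures exposed 72 h to 10 concentrations from 10 to 0.0026 μg/mL. Fixed in 1% glutaraldehyde, stained with 0.4% SRB for 30 min, dye extracted in 10 mM Trizma base, absorbance at 490 nm. Doxorubicin positive control. GI50, TGI and LC50 interpolated from nonlinear-regression dose-response curves (mean ± SD).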

HT-29 = test: Antitumor activity against human HT-29 cells after 72 hrs by SRB assay; type: functional; settings: HT-29, 72 h; summary of the method: as §1
A549 = test: Antitumor activity against human A549 cells after 72 hrs by SRB assay; type: functional; settings: A549, 72 h; for CC50: read-out: LC50 (the source's name); summary of the method: as §1
[1] = molecular target: T1, Epidermal growth factor receptor (Homo sapiens, UniProt P00533); test: Inhibition of EGFR autophosphorylation in human HeLa cells preincubated for 30 mins prior to EGF stimulation by Western blotting; type: cell-based
Summary of the method: (§2)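 Cells preincubated 30 min with vehicle, AG1478 or compound, then treated with EGF for 10 min. Lysed on ice 15 min in Tris-HCl pH 7.5/NaCl/NP-40/EDTA buffer with protease inhibitors, cleared at 14000g for 30 min at 4 °C. Equal extract amounts run on SDS-PAGE and blotted to PVDF. Probed for phospho-EGFR, phospho-ERK and phospho-JNK, then reprobed for total ERK and JNK.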

[2] = molecular target: T1, Epidermal growth factor receptor; test: Inhibition of EGFR-induced AP1 activation in human HeLa cells preincubated for 1 hr prior to EGF stimulation by luciferase reporter gene assay; type: cell-based
[3] = molecular target: T1, Epidermal growth factor receptor; test: Inhibition of EGFR-induced ERK phosphorylation in human HeLa cells preincubated for 30 mins prior to EGF stimulation by Western blotting; type: cell-based; summary of the method: as §2
[4] = molecular target: T1, Epidermal growth factor receptor; test: Inhibition of EGFR-induced ERK phosphorylation in human HeLa cells preincubated for 4 hrs prior to EGF stimulation by Western blotting; type: cell-based
Summary of the method: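 Cells preincubated 4 h with vehicle, AG1478 or compound before a 10 min EGF treatment. Lysates cleared at 14000g for 30 min at 4 °C, resolved by SDS-PAGE and blotted to PVDF. Probed for phospho-ERK and reprobed for total ERK.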

HeLa [5] = test: Effect on total ERK2 level in human HeLa cells preincubated for 30 mins prior to EGF stimulation by Western blotting; type: functional, cell-based; summary of the method: as §2
HeLa [6] = test: Effect on total JNK1 level in human HeLa cells preincubated for 30 mins prior to EGF stimulation by Western blotting; type: functional, cell-based; summary of the method: as §2
[7] = molecular target: beta-catenin (Homo sapiens); test: Inhibition of beta-catenin activation in human SW480 cells by luciferase reporter gene assay
[8] = molecular target: HIF-1alpha (Homo sapiens); test: Inhibition of HIF1alpha activation in human HeLa cells stimulated with deferoxamine by luciferase reporter gene assay
[9] = molecular target: T1, Epidermal growth factor receptor; test: Inhibition of EGFR-induced JNK1 phosphorylation in human HeLa cells preincubated for 30 mins prior to EGF stimulation by Western blotting; type: cell-based; summary of the method: as §2

T1 sequence (P00533 whole entry): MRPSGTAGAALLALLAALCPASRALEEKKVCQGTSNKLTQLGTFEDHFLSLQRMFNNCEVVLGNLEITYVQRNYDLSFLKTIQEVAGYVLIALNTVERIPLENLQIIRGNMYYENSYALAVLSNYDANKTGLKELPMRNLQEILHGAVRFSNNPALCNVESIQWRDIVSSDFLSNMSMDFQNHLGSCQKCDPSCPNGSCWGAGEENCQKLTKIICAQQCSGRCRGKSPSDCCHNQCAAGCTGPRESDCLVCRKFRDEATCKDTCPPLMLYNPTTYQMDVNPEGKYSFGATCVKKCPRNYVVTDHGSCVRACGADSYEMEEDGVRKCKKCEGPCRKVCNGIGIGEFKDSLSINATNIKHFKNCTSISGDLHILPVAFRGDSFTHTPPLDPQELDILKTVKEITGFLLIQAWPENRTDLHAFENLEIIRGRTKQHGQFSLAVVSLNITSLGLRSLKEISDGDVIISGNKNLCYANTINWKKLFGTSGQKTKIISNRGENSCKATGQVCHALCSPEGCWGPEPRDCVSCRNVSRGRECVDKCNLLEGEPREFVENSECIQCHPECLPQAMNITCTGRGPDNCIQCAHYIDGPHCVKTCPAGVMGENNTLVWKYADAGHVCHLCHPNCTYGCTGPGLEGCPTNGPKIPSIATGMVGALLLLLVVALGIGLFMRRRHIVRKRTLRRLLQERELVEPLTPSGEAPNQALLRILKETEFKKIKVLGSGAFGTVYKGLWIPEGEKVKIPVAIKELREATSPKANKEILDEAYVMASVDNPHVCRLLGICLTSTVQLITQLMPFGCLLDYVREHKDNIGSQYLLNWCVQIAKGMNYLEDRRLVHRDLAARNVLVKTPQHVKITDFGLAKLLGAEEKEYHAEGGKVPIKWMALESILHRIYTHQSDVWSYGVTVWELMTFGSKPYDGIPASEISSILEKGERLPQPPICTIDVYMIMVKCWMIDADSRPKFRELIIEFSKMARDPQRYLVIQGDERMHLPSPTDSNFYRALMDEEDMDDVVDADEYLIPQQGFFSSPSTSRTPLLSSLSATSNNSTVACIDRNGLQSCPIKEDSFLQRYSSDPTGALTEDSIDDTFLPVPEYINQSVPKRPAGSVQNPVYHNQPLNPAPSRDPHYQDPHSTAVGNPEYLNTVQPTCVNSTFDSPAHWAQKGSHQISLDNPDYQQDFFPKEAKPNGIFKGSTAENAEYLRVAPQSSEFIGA

`COc1cccc2c1C(=O)c1c(O)c3c(c(O)c1C2=O)C[C@@](O)(C(=O)CO)C[C@@H]3O[C@H]1C[C@H](N)[C@H](O)[C@H](C)O1` [DOXORUBICIN HYDROCHLORIDE] showed a GI50 (MDA-MB-231) of 90 nM, a TGI (MDA-MB-231) of 180 nM and a GI50 (HT-29) of 150 nM. It also gave a TGI (HT-29) of 180 nM, a GI50 (A549) of 60 nM and a TGI (A549) of 200 nM. The CC50 (A549) was 590 nM.
With `COc1cc2ncnc(Nc3cccc(Cl)c3)c2cc1OC` the inhibition [1] was “Active”.
`C/C=C(\C)[C@H](O)[C@H](C)/C=C(C)/C=C/CC(C)/C=C/c1oc(OC)c(C)c(=O)c1C` (some centres not stated) was tested, and the GI50 (MDA-MB-231) was 10500 nM, the LC50 (concentration killing 50% of cells) (MDA-MB-231) was greater than 22000 nM and the TGI (MDA-MB-231) was greater than 22000 nM. For the same compound, the GI50 (HT-29) was 10800 nM, the LC50 (HT-29) was 11500 nM and the TGI (HT-29) was 10800 nM. It also gave a GI50 (A549) of 5000 nM, a TGI (A549) of 13500 nM and a CC50 (A549) greater than 22000 nM. For the same compound, the IC50 [2] was less than 7 nM, the inhibition [1] was “inactive” and the inhibition [3] was “Active”. The inhibition [4] was “Active”, the Activity (HeLa [5]) was “inactive” and the Activity (HeLa [6]) was “inactive”. For the same compound, the IC50 [7] was 660 nM and the IC50 [8] was 470 nM.
For `C/C=C(\C)C(O[C@@H]1O[C@H](CO)[C@@H](O)[C@H](O)[C@H]1O)C(C)/C=C(C)/C=C/CC(C)/C=C/c1oc(OC)c(C)c(=O)c1C` (some centres not stated), the GI50 (MDA-MB-231) was 500 nM, the LC50 (concentration killing 50% of cells) (MDA-MB-231) was 1010 nM and the TGI (MDA-MB-231) was 690 nM. The LC50 (HT-29) was 240 nM, the GI50 (A549) was 530 nM and the TGI (A549) was 760 nM. The CC50 (A549) was 1160 nM, the IC50 [2] was 160 nM and the inhibition [1] was “inactive”. For the same compound, the inhibition [3] was “inactive”, the Activity (HeLa [5]) was “inactive” and the Activity (HeLa [6]) was “inactive”. The IC50 [7] was 170 nM and the IC50 [8] was 60 nM.
Compound `C/C=C(\C)C(O)C(C)/C=C(C)/C=C/CC(C)/C=C/c1oc(OC)c(CC)c(=O)c1C` (configuration not stated) has a GI50 (MDA-MB-231) greater than 22000 nM, an LC50 (concentration killing 50% of cells) (MDA-MB-231) greater than 22000 nM and a TGI (MDA-MB-231) greater than 22000 nM. The GI50 (HT-29) was 21500 nM, the LC50 (HT-29) was greater than 22000 nM and the TGI (HT-29) was greater than 22000 nM. The GI50 (A549) was 18600 nM, the TGI (A549) was greater than 22000 nM and the CC50 (A549) was greater than 22000 nM. The inhibition [1] was “inactive”, the inhibition [3] was “inactive” and the inhibition [9] was “Active”. For the same compound, the Activity (HeLa [5]) was “inactive” and the Activity (HeLa [6]) was “inactive”.
In the case of `C/C=C(\C)C(O[C@@H]1O[C@H](CO)[C@@H](O)[C@H](O)[C@H]1O)C(C)/C=C(C)/C=C/CC(C)/C=C/c1oc(OC)c(CC)c(=O)c1C` (some centres not stated), the GI50 (MDA-MB-231) is reported as 240 nM, the LC50 (concentration killing 50% of cells) (MDA-MB-231) is reported as 820 nM and the TGI (MDA-MB-231) is reported as 430 nM. It also gave a GI50 (HT-29) of 380 nM, an LC50 (HT-29) of 4680 nM and a TGI (HT-29) of 1230 nM. It also gave a GI50 (A549) of 280 nM, a TGI (A549) of 520 nM and a CC50 (A549) of 1080 nM.
